Assay outcomes: PubChem, several laboratories
NF-kB expr up: NF-kB expression increase, human neuronal cells; NF-kB reporter expression; hits give high values; fold change at 12.5 µM; 190,000 tested, 1.6% active; AID 1239; in the data active = fold change above about 3.3
STAT1 act: increases IFN-gamma driven STAT1 reporter signal | 200,000 tested, 2.6% active | activation (% of control), % at 5.5 µM | NIH 3T3 STAT1-luciferase reporter, luminescence; 100% = IFN-gamma alone, no compound;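 active = activation above the screen-wide mean activation plus 3 SD, cut at about 130% in these data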
FLuc act counter: firefly luciferase counter-screen for stimulation assays. P08659. ATPlite luciferase biochemical, luminescence, 10 min; 0 = ATP-free wells, 1 = DMSO control. activation factor at 10 µM. 200,000 tested, under 10 active. AID 1027;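 active = luciferase activation factor, scaled between plate controls, of at least 2 with compound at 10 µM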
Target sequence (P08659 whole entry, looked up): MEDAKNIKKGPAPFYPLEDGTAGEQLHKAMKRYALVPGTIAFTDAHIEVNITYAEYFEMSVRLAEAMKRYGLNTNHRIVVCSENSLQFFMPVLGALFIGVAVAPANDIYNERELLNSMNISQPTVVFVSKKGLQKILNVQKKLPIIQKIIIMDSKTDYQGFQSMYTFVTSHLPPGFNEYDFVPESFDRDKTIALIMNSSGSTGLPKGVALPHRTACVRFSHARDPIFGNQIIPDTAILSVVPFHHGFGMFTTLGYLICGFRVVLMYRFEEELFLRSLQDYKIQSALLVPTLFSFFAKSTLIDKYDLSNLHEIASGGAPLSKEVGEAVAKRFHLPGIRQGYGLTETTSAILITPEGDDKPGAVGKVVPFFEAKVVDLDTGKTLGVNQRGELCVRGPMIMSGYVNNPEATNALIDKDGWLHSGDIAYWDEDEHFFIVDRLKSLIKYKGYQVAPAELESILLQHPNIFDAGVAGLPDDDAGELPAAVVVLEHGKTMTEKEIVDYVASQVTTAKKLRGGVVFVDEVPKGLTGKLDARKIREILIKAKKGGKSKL
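Material: Luciferase/luciferin reagent mix | Doses: Test compounds dosed from 2 mM stocks in 100% DMSO | Timing: 10 min incubation after luciferase reagent addition, room temperature | Measured by: Luminescence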
FLuc inhib CS: counter-screen for luciferase assay inhibitors: firefly luciferase inhibition | ATPLite firefly luciferase biochemical luminescence, 10 min | P08659 | 200,000 tested, 1.5% active | inhibition, % at 10 µM | AID 1006;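 active = inhibition above about 50% when tested at 10 µM, limit read from the data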
APP 5'UTR act: APP 5'UTR luciferase reporter activation; AID 1276; activation, % at 2 µM; 190,000 tested, 1% active; SH-SY5Y APP 5'UTR luciferase reporter, luminescence; zero percent = DMSO vehicle wells;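 active = activation above a set limit, based on mean plus 3 SD of controls, cut at about 140% in these data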
A number is an active result. Only some compounds are listed: those with a hit (about 4.1% of all), similar ones and a draw of the others.

What do the screens show for `COc1ccc(Cl)cc1Nc1nc(-c2sc(NC(=O)c3ccccc3)nc2C)cs1`?
NF-kB expr up: inactive; STAT1 act: inactive; FLuc act counter: inactive; FLuc inhib CS: inactive; APP 5'UTR act: inactive

How did Cn1c(-c2cccs2)nc2ccccc21 do in these assays?
NF-kB expr up: inactive; STAT1 act: 142.3; FLuc act counter: inactive; FLuc inhib CS: inactive; APP 5'UTR act: inactive

What do the screens show for `Cn1c(N/N=C/c2cccs2)nc2c1c(=O)n(Cc1ccccc1)c(=O)n2C`?
NF-kB expr up: inactive; STAT1 act: inactive; FLuc act counter: inactive; FLuc inhib CS: inactive; APP 5'UTR act: inactive

How did O=c1[nH]c2ccccc2nc1/C=C(\O)C1CC1 do in these assays?
NF-kB expr up: inactive; STAT1 act: inactive; FLuc act counter: inactive; FLuc inhib CS: inactive; APP 5'UTR act: inactive

What do the screens show for `O=C1/C(=C\c2cccs2)Sc2ccc3ccccc3c21`?
NF-kB expr up: inactive; STAT1 act: inactive; FLuc act counter: inactive; FLuc inhib CS: 54; APP 5'UTR act: 178

Results for O=C(NC(=S)Nc1ccc2c(c1)OCCO2)c1ccc(F)cc1Cl ?
NF-kB expr up: inactive; STAT1 act: 131; FLuc act counter: inactive; FLuc inhib CS: inactive; APP 5'UTR act: inactive

How did O=C(NCCc1cccs1)c1cccs1 do in these assays?
NF-kB expr up: inactive; STAT1 act: 133.9; FLuc act counter: inactive; FLuc inhib CS: inactive; APP 5'UTR act: inactive

How did c1ccc(OCc2nc(-c3ccncc3)no2)cc1 do in these assays?
NF-kB expr up: inactive; STAT1 act: inactive; FLuc act counter: inactive; FLuc inhib CS: inactive; APP 5'UTR act: inactive

What do the screens show for `CC1=NN(C(N)=S)C(=O)C1N=Nc1ccc(C)cc1C` (stereo unspecified)?
NF-kB expr up: inactive; STAT1 act: 137.1; FLuc act counter: inactive; FLuc inhib CS: inactive; APP 5'UTR act: inactive

Results for Cc1ccc(NC(=O)N/C=C/c2ccc(Cl)cc2)cc1 ?
NF-kB expr up: inactive; STAT1 act: inactive; FLuc act counter: inactive; FLuc inhib CS: inactive; APP 5'UTR act: inactive

What do the screens show for `O=C(Nc1ccc(Cl)cc1)Nc1cccc(C(=O)O)c1`?
NF-kB expr up: inactive; STAT1 act: inactive; FLuc act counter: inactive; FLuc inhib CS: 76; APP 5'UTR act: inactive

How did CN1CCN(c2ccccc2NS(=O)(=O)c2ccc3c(c2)CCN3C(=O)C2CCC2)CC1 do in these assays?
STAT1 act: inactive; APP 5'UTR act: inactive

How did COc1ccc(CC(=O)OC2CCCN(C)C2)cc1 (stereo unspecified) do in these assays?
NF-kB expr up: inactive; STAT1 act: inactive; FLuc act counter: inactive; FLuc inhib CS: inactive; APP 5'UTR act: inactive

Results for Cn1c(SCc2nc3cc(C(=O)O)ccc3c(=O)[nH]2)nnc1C(F)(F)F ?
NF-kB expr up: inactive; STAT1 act: inactive; FLuc act counter: inactive; FLuc inhib CS: inactive; APP 5'UTR act: inactive

Results for C/C(=N\N1C(=O)c2ccccc2NC1c1ccco1)c1ccccc1O (stereo unspecified) ?
NF-kB expr up: 6.6; STAT1 act: inactive; FLuc act counter: inactive; FLuc inhib CS: inactive; APP 5'UTR act: inactive

What do the screens show for `S=C(c1ccc(-c2ccc(Cl)cc2Cl)o1)N1CCCCC1`?
NF-kB expr up: 3.85; STAT1 act: 143.9; FLuc act counter: inactive; FLuc inhib CS: inactive; APP 5'UTR act: inactive

How did COCc1cc(C)nc(SCc2nc3ccccc3c(=O)[nH]2)c1C#N do in these assays?
NF-kB expr up: inactive; STAT1 act: inactive; FLuc act counter: inactive; FLuc inhib CS: inactive; APP 5'UTR act: inactive

What do the screens show for `O=C(COc1ccccc1Cl)Nc1ccc2c(c1)OCCO2`?
NF-kB expr up: inactive; STAT1 act: inactive; FLuc act counter: inactive; FLuc inhib CS: inactive; APP 5'UTR act: 190

How did COc1ccccc1C(=O)/C=C/c1ccc(N2CCCCC2)c([N+](=O)[O-])c1 do in these assays?
NF-kB expr up: inactive; STAT1 act: inactive; FLuc act counter: inactive; FLuc inhib CS: inactive; APP 5'UTR act: inactive

What do the screens show for `N#C/C(=C/c1ccc(N2CCOCC2)o1)c1ccc(Br)cc1`?
NF-kB expr up: inactive; STAT1 act: inactive; FLuc act counter: inactive; FLuc inhib CS: inactive; APP 5'UTR act: inactive

What do the screens show for `Fc1cc(F)c2nc(N3CCCC3)sc2c1`?
NF-kB expr up: inactive; STAT1 act: 131.3; FLuc act counter: inactive; FLuc inhib CS: inactive; APP 5'UTR act: inactive

How did COc1ccc(CNC(=O)COc2ccc(C)nc2[N+](=O)[O-])cc1 do in these assays?
NF-kB expr up: inactive; STAT1 act: inactive; FLuc act counter: inactive; FLuc inhib CS: inactive; APP 5'UTR act: inactive

Results for O=C1C(=Cc2ccco2)C(=O)c2ccccc21 ?
NF-kB expr up: inactive; STAT1 act: inactive; FLuc act counter: inactive; FLuc inhib CS: inactive; APP 5'UTR act: inactive

Results for O=C(Nc1ccc(Cl)cn1)c1cccc(F)c1 ?
NF-kB expr up: 3.6; STAT1 act: 146; FLuc act counter: inactive; FLuc inhib CS: inactive; APP 5'UTR act: inactive

How did N#Cc1c(NCCCO)nc(NCc2ccccc2)c2c1CCN(Cc1ccccc1)C2 do in these assays?
NF-kB expr up: 3.3; STAT1 act: inactive; FLuc act counter: inactive; FLuc inhib CS: inactive; APP 5'UTR act: inactive

How did CC(=O)c1cccc(NC(=O)c2ccoc2C)c1 do in these assays?
NF-kB expr up: inactive; STAT1 act: inactive; FLuc act counter: inactive; FLuc inhib CS: inactive; APP 5'UTR act: inactive

What do the screens show for `CCOc1ccc(OCc2cccc(C(=O)O)c2)cc1`?
NF-kB expr up: 12; FLuc act counter: inactive; FLuc inhib CS: 93

How did O=[N+]([O-])c1ccc2sc(SCc3nc4ccccn4c3Br)nc2c1 do in these assays?
NF-kB expr up: inactive; STAT1 act: inactive; FLuc act counter: inactive; FLuc inhib CS: inactive; APP 5'UTR act: inactive

Results for CS(=O)(=O)N1CCN(c2ccc(NC(=O)c3ccc(-c4ccc(Cl)cc4)o3)cc2)CC1 ?
NF-kB expr up: inactive; STAT1 act: inactive; FLuc act counter: inactive; FLuc inhib CS: inactive; APP 5'UTR act: inactive

Results for COc1ccc2c(CC(=O)OCC(=O)c3ccccc3OC)coc2c1 ?
NF-kB expr up: inactive; STAT1 act: inactive; FLuc act counter: inactive; FLuc inhib CS: inactive; APP 5'UTR act: inactive

How did Cc1cc(C(=O)COC(=O)c2ccncc2)c(C)n1Cc1ccco1 do in these assays?
NF-kB expr up: inactive; STAT1 act: 129; FLuc act counter: inactive; FLuc inhib CS: 79; APP 5'UTR act: inactive

How did Cc1cccc(C(=O)c2c[nH]cc2-c2ccccc2)c1 do in these assays?
NF-kB expr up: inactive; STAT1 act: inactive; FLuc act counter: inactive; FLuc inhib CS: inactive; APP 5'UTR act: inactive

Results for Cc1cc(C(=O)COC(=O)c2cccn2C)c(C)n1Cc1ccco1 ?
NF-kB expr up: inactive; STAT1 act: inactive; FLuc act counter: inactive; FLuc inhib CS: 80; APP 5'UTR act: 166

How did COc1ccc(/C=C2\COc3ccccc3C2=O)cc1OC do in these assays?
NF-kB expr up: inactive; STAT1 act: inactive; FLuc act counter: inactive; FLuc inhib CS: inactive; APP 5'UTR act: inactive

Results for CCNc1nc(N)c(C(=O)c2ccc(Cl)s2)s1 ?
NF-kB expr up: 3.7; STAT1 act: 144; FLuc act counter: inactive; FLuc inhib CS: inactive; APP 5'UTR act: inactive

What do the screens show for `Cc1ccc2c(Cl)c(C(=O)Nc3cccnc3)sc2c1`?
NF-kB expr up: inactive; STAT1 act: inactive; FLuc act counter: inactive; FLuc inhib CS: 66; APP 5'UTR act: 169
